# Compound activity from PubChem BioAssay.
# FGF22 binding-1 – shifts melting point of recombinant human FGF22; Q9HCT0; recombinant FGF22 thermal shift, SYPRO orange fluorescence; percent of sucrose octasulfate shift, DMSO zero; activity (Tm shift, normalised), % at 9.99 µM; 1.5% of 340,000 active;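 active means mean Tm shift, scaled 0 neutral to 100 positive control, at about 1.3% or above, every replicate too, limit read from the data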
# S100A4 inh HTS – S100A4-myosin IIA interaction inhibition; P26447; S100A4/TAMRA-MyoIIA peptide fluorescence polarization; inhibition, % at 10.7 µM; 0.14% of 360,000 active; AID 652163;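 active means mean inhibition of at least 70% across replicates, with every replicate also reaching that level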
# Target sequence (P26447 whole entry, looked up): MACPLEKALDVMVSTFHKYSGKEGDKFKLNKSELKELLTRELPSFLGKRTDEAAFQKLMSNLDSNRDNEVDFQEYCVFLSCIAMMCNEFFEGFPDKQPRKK
#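 Assay system: human S100A4 monomer with TAMRA-labelled myosin IIA peptide / Buffer or medium: Calcium-containing HEPES buffer, pH 7.2 / Reagent: TAMRA-labelled myosin IIA heavy-chain peptide probe, 5 nM / Compound: one dose per compound / Timing: polarization read 5 min after assay mix addition, stable 5–60 min / Benchmarks: neutral control DMSO, positive control TFP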
# ERAP1 HTS inh – inhibitors of human ERAP1 aminopeptidase; inhibition, % at 10.7 µM; Q9NZ08; 0.15% of 340,000 active; recombinant ERAP1, Leu-AMC fluorescence, 60 min;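 active means mean replicate inhibition of at least 30%, or all replicates individually reaching that 30% level; inactive means mean below 30% and not every replicate reaching it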
# ERp5 block – blocks human ERp5 reductase activity on insulin; inhibition, % at 9.99 µM; Q15084; 0.05% of 350,000 active; ERp5 insulin aggregation, absorbance 650 nm, 90 min;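 active means mean replicate inhibition above about 25%, with every replicate also reaching it, limit read from the data, passing the limit was not always enough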
# PDI turbidity – inhibitors of human protein disulfide isomerase. P07237. PDI insulin aggregation turbidity, A650, 90 min. inhibition, % at 10 µM. 0.052% of 350,000 active;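 active means mean inhibition across replicates of 30% or more, whatever share of single replicates reach that level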
# Target sequence (P07237 whole entry, looked up): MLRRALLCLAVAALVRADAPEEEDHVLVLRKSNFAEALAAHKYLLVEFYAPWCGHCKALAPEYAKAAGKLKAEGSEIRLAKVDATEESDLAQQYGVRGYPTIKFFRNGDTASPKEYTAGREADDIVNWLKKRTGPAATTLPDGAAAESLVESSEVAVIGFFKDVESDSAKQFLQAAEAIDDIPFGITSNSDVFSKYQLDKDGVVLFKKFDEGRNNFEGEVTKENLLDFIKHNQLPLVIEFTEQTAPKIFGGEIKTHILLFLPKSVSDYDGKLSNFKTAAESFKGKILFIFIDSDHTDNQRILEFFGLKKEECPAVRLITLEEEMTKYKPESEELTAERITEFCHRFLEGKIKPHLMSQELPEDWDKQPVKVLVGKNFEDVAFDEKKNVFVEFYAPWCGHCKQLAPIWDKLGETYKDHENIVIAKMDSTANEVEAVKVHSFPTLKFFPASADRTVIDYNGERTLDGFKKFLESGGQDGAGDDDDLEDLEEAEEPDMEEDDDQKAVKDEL
# FGF22 binding-2 – binders of human FGF22 by thermal shift; thermal shift activity, °C (ΔTm) at 38 µM; recombinant FGF22 thermal shift, SYPRO orange fluorescence; shares compounds with FGF22 binding-1; AID 720646; 2% of 1,000 active;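 active means fitted rise in melting shift crosses a set limit at or below the top valid dose tested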
# FGF22 TSA DP – FGF22 (human) binding by thermal shift | shares compounds with FGF22 binding-1 | Thermal shift assay, SYPRO orange, melting temperature shift | Tm shift (activity), % at 38 µM | 50 tested, under 10 active;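 active means compounds whose fitted dose curve of melting temperature shift rises past a set threshold within the tested doses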
# TSA no protein – counter-screen for FGF22 binders: compound-only thermal shift, no protein; shares compounds with FGF22 binding-1; compound-only SYPRO orange thermal shift counter-screen; AC50, µM (highest dose often 38 µM); 2% of 1,000 active; AID 743019;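 active means rising signal whose fitted curve reaches the 0.54 level within the top valid dose, showing a melting point, actives reach about 13 µM in these data; inactive means the rest, including activity in the opposite direction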; further: value is where the raw curve crosses a fixed level and not half-maximal
# Numbers stand for hits; n = inactive; x = no result given. This is one part of a sample in which hits are shown more often than they occur.
SMILES,FGF22 binding-1,S100A4 inh HTS,ERAP1 HTS inh,ERp5 block,PDI turbidity,FGF22 binding-2,TSA no protein,others
O=[N+]([O-])c1cccc(S(=O)(=O)Nc2ccc(-c3ccc(N4CCOCC4)nn3)cc2)c1,2.5,n,n,n,n,n,n,
CC1CCN(CCc2nc3cc(NC(=O)Nc4ccccc4)ccc3n2C)CC1,x,x,x,x,n,x,x,
NC(=O)c1ccsc1NC(=O)COC(=O)CCCOc1ccccc1,1.9,n,n,n,n,n,n,
CCOc1cccc2sc(N(CCCN(C)C)C(=O)c3ccc(S(=O)(=O)N4CCc5ccccc5C4)cc3)nc12,n,n,n,n,n,x,x,
Cc1ccc(N(CCC#N)C(=O)COC(=O)c2cc(C)no2)cc1,2.8,n,n,n,n,n,n,
O=C(O)c1ccc2c(c1Sc1ccccc1)C(=O)c1ccccc1C2=O,n,n,n,n,x,x,x,
O=C(N/N=C/c1c[nH]c2ccccc12)c1cccs1,2.2,n,n,n,n,x,n,FGF22 TSA DP=n
O=C(NN=Cc1ccc(O)cc1)c1ccccc1NS(=O)(=O)c1cccs1,1.8,n,n,n,n,n,n,
CN(Cc1ccccc1)C(=O)c1[nH]cnc1C(=O)NC1CCN(C(=O)OC(C)(C)C)CC1,2.5,n,n,n,n,n,n,
N#C[C@@H]1[C@@H](c2ccc(C3=CCCCC3)cc2)[C@H](CO)N1S(=O)(=O)c1ccccc1,1.3,n,n,n,x,n,n,
CCOc1ccccc1NC(=O)COC(=O)c1ccc(S(=O)(=O)N2CCCC2)cc1,n,n,n,n,n,x,x,
C/C(=N\NC(=O)c1cccc(S(=O)(=O)N2CCOCC2)c1)c1ccc(OC(F)F)cc1,1.6,n,n,n,n,n,n,
COc1ccc(C(=O)N2C[C@@H]3[C@H](c4ccccc42)[C@@H](CO)N3Cc2ccccc2)cc1,1.3,n,n,n,x,n,n,
CCOC(=O)C1Cn2c(nc3c(c2=O)C2(CCCC2)Cc2ccccc2-3)S1 (configuration not stated),x,x,x,x,n,x,x,
COc1ccc(Cc2nnc(NS(=O)(=O)c3ccccc3)s2)cc1,26,n,n,n,n,n,n,
Cn1c(SCC(=O)NC(=O)c2cccc([N+](=O)[O-])c2)nnc1-c1ccc(F)cc1,n,n,n,n,n,x,x,
COc1cccc(NC(=O)N(C)C[C@H]2Oc3cc(-c4ccccc4F)ccc3S(=O)(=O)N([C@H](C)CO)C[C@H]2C)c1,2.3,n,n,n,x,n,11µM,
O=C(COC(=O)c1ccccc1Cc1ccccc1)Nc1ccc(SC(F)F)cc1,n,n,n,n,n,x,x,
O=C(O)c1cccc(-n2cnnn2)c1,x,x,x,x,n,x,x,
CCOC(=O)C1CCCN(C2=NC(=O)/C(=C/c3ccc(OC)cc3)S2)C1 (configuration not stated),n,n,n,n,n,x,x,
CO[C@@H]1CN(C)C(=O)c2ccc(NS(=O)(=O)c3ccc(Oc4ccccc4)cc3)cc2OC[C@H](C)NC[C@@H]1C,1.2,n,n,n,x,n,n,
CCCCN(C)C(=O)Cn1nc(-c2ccc(Cl)cc2)ccc1=O,n,n,n,n,n,x,x,
O=C1[C@@H]2C(c3ccc(F)cc3)=NO[C@@H]2C(=O)N1Cc1ccccc1,n,n,n,n,n,x,x,
O=C(O)Cc1sc(Nc2cccc3ccccc23)nc1-c1ccc(F)cc1,n,n,n,n,n,x,x,
COc1ccc(-c2csc(N3CCOCC3)n2)cc1OC,x,x,x,x,n,x,x,
SMILES,FGF22 binding-1,S100A4 inh HTS,ERAP1 HTS inh,ERp5 block,PDI turbidity,FGF22 binding-2,TSA no protein,others
COc1cc(OC)c(C(=O)OCC(=O)NCC2CCCCC2)cc1OC,9.3,n,n,n,n,n,n,
COc1ccccc1-c1ccc2n(c1=O)C[C@@H]1[C@@H](CO)[C@H](C(=O)NC3CCC3)N(C(=O)NC(C)C)[C@H]21,15,n,n,n,x,n,n,
O=[N+]([O-])c1ccc2oc(/C=C/c3ccc(O)cc3)nc2c1,1.8,n,n,n,n,n,n,
Cc1ccc(OCCCC(=O)Nc2ccc(S(=O)(=O)N3CCOCC3)cc2)cc1,2.5,n,n,n,n,n,n,FGF22 TSA DP=n
COc1ccc(-c2ccc([C@@H]3[C@@H](CO)N4CCCCN(C(=O)c5ccc(F)cc5)C[C@@H]34)cc2)cc1,34,n,n,n,x,n,9µM,
O=C(c1ccccc1)N1CC2(C1)[C@@H](c1ccccc1)[C@@H](CO)N2Cc1ccccn1,n,n,n,n,x,x,x,
CCCCC(=O)Nc1cccc(NC(=O)C(C)C)c1,x,x,x,x,n,x,x,
CC(=O)N1CCCCN2[C@H](C1)[C@H](c1ccc(-c3cccc(C(=O)N(C)C)c3)cc1)[C@@H]2CO,n,n,n,n,x,x,x,
O=C(Nc1ccc(O)cc1)c1cccc(Oc2ccc([N+](=O)[O-])cc2)c1,3.1,n,n,n,n,n,n,
CNC(=S)N(Cc1ccc(OC)cc1)C1CC(=O)N(c2ccc(C(=O)OC)cc2)C1=O (configuration not stated),2.2,n,n,n,x,n,n,
Cc1[nH]c2ccccc2c1N=Nc1cc(C(=O)O)cc(C(=O)O)c1,1.5,n,n,n,n,n,n,
Cc1ccc(N(C(=O)c2csnn2)C(C(=O)NC2CCCC2)c2ccccn2)c(C)c1 (configuration not stated),1.6,n,n,n,n,n,n,
Cc1ccc(S(=O)(=O)N[C@H]2C=C[C@@H](CC(=O)N3CCc4ccccc4C3)O[C@@H]2CO)cc1,1.3,n,n,n,x,n,n,
CC1(C(=O)NS(=O)(=O)c2cccc(Cl)c2)CCN1C(=O)Cc1ccc(-c2ccccc2)cc1 (configuration not stated),1.9,n,n,n,n,n,n,
Cc1nc(NC(=O)C2CC2)sc1C(=O)Nc1ccccc1Cl,1.9,n,n,n,n,n,n,
CCc1cc(-c2n[nH]c(C)c2-c2ccc3c(c2)OCCO3)c(O)cc1O,x,x,x,x,x,x,x,FGF22 TSA DP=n
CC(C)(C)C(=O)Nc1nc2c(s1)COc1ccccc1-2,n,n,n,n,x,x,x,
CCC(CC)CN1CCC(CN2C(=O)C(=O)NC[C@@H]2CC(C)C)CC1,1.9,n,n,n,x,x,n,
CCOC(=O)CC1(c2ccc(OC)c(OC)c2)C(=O)c2ccccc2C1=O,n,n,n,n,n,x,x,
CC(OC(=O)c1ccccc1)C(=O)NCCC1=CCCCC1 (configuration not stated),1.6,n,n,n,n,n,n,
Cn1c(C(=O)N2CCN(C(=O)c3ccco3)CC2)cc2c(=O)n3ccccc3nc21,x,x,x,x,n,x,x,
CC(C)Oc1ccc(F)cc1-c1cc(C(=O)NCc2cccs2)[nH]n1,1.6,n,n,n,n,n,n,
C/C=C/c1ccc2c(c1)O[C@@H](CN(C)C(=O)Nc1ccc(F)cc1)[C@@H](C)CN([C@H](C)CO)S2(=O)=O,x,n,n,n,x,n,n,
COc1ccc(NC(=O)Nc2cccc3c2O[C@H](CN(C)Cc2ccc(-c4ccccc4)cc2)[C@H](C)CN([C@@H](C)CO)C3=O)cc1,n,n,n,n,x,x,x,
